The values below come from ChEMBL document CHEMBL1145194, “A bivalent ligand (KDAN-18) containing delta-antagonist and kappa-agonist pharmacophores bridges delta2 and kappa1 opioid receptor phenotypes” (J Med Chem, 2005).

Test [1] addresses T1, Opioid receptors; delta & kappa (Homo sapiens, UniProt P41145+P41143). The test can be described thus: Inhibition of [3H]deltorphin II binding to delta and kappa opioid receptors coexpressed in HEK 293 cells. Type of test: cell-based. The settings on record: hek293.
Test [2] addresses T1, Opioid receptors; delta & kappa. The test can be described thus: Inhibition of [3H]U-69593 binding to delta and kappa opioid receptors expressed in HEK 293 cells. Type of test: cell-based. Conditions: hek293. A digest of the protocol: (§1)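 Radioligand binding on intact HEK cells with [3H]U69593, using either δ and κ coexpressed in one line or a mixture of HEK cells singly expressing δ or κ. Run alone, with 10 nM NTB, or with 100 nM BNTX.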

For test [3] the target is unchanged. The test can be described thus: Inhibition of [3H]deltorphin II binding to delta and kappa opioid receptors expressed in HEK 293 cells. The settings on record: hek293. Type of test: cell-based.
Test [4] shares this target. The test can be described thus: Inhibition of [3H]U-69593 binding to delta and kappa opioid receptors coexpressed in HEK 293 cells. Type of test: cell-based. Conditions: hek293. A digest of the protocol: as §1
In test [5] the test system is Mus musculus. The test can be described thus: Effective dose required for agonistic activity upon intrathecal administration in mouse (n=10) tail flick assay. Format: functional. A digest of the protocol: (§2)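 CD1 mice dosed intrathecally, antinociception by tail-flick. A response counted as positive when latency exceeded control latency plus 3 SD of mean reaction time. ED50 given with 95% confidence limits. For combination dosing, the two monovalent ligands were coadministered i.t. in equimolar ratio.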

For test [6], the system named is Mus musculus. The test can be described thus: Ratio of effective dose of compound producing agonistic activity in presence and absence of naltriben (50 pmol) upon intrathecal administration in mouse tail flick assay. Format: functional. Summed up:
(§3)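 Intrathecal tail-flick in CD1 mice. NTB was given i.t. at 50 pmol with a 10 min peak time. Ratio is agonist ED50 with antagonist divided by agonist ED50 alone, taken as significant when its 95% confidence interval is >1.0. For combination dosing, the monovalent pair was coadministered i.t. equimolar.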

Test [7] deals with Mus musculus. The test can be described thus: Ratio of effective dose of compound producing agonistic activity in presence and absence of norbinaltorphimine (2.5 nmol) upon intrathecal administration in mouse tail flick assay.
The test system of test [8] is Mus musculus. The test can be described thus: Ratio of effective dose of compound producing agonistic activity in presence and absence of benzylidenenaltrexone (25 pmol) upon intrathecal administration in mouse tail flick assay. Type of test: functional. Summed up: (§4)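 Intrathecal tail-flick in CD1 mice. BNTX was given i.t. at 25 pmol with a 10 min peak time. Ratio is agonist ED50 with antagonist divided by agonist ED50 alone, taken as significant when its 95% confidence interval is >1.0. For combination dosing, the monovalent pair was coadministered i.t. equimolar.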

Test [9] addresses T1, Opioid receptors; delta & kappa. The test can be described thus: Inhibition of [3H]U-69593 binding to delta and kappa opioid receptors expressed in HEK 293 cells with 100 nM benzylidenenaltrexone. Type of test: cell-based. The settings on record: hek293. Summed up: as §1
In test [10] the test system is Mus musculus. The test can be described thus: Ratio of effective dose of compound producing agonistic activity in presence and absence of KDN21 upon intrathecal administration in mouse tail flick assay. Format: functional.
The target in test [11] is T1, Opioid receptors; delta & kappa. The test can be described thus: Inhibition of [3H]-U-69,593 binding to delta and kappa opioid receptors co-expressed in HEK 293 cells with 10 nM naltriben. Type of test: cell-based. Conditions: hek293. A digest of the protocol: as §1
In test [12] the test system is Mus musculus. The test can be described thus: Ratio of effective dose of compound producing agonistic activity in presence and absence of CTOP (5.9 pmol) upon intrathecal administration in mouse tail flick assay. Type of test: functional.
The target of test [13] is T1, Opioid receptors; delta & kappa. The test can be described thus: Inhibition of [3H]U-69593 binding to delta and kappa opioid receptors expressed in HEK 293 cells with 10 nM naltriben. Type of test: cell-based. Conditions: hek293. A digest of the protocol: as §1
Test [14] shares this target. The test can be described thus: Inhibition of [3H]-U-69,593 binding to delta and kappa opioid receptors co-expressed in HEK 293 cells with 100 nM benzylidenenaltrexone. Type of test: cell-based. Conditions: hek293. A digest of the protocol: as §1
The subject of test [15] is Mus musculus. The test can be described thus: Ratio of effective dose of compound producing agonistic activity in presence and absence of benzylidenenaltrexone (25 pmol) upon intrathecal administration in mouse tail flick assay in presence of DN-18. Format: functional. Summed up:
as §4

Test [16] has as its system Mus musculus. The test can be described thus: Effective dose required for agonistic activity upon intrathecal administration in mouse (n=10) tail flick assay in presence of DN-18. Format: functional. A digest of the protocol: as §2
In test [17] the test system is Mus musculus. The test can be described thus: Ratio of effective dose of compound producing agonistic activity in presence and absence of naltriben (50 pmol) upon intrathecal administration in mouse tail flick assay in presence of DN-18. Type of test: functional. A digest of the protocol:
as §3

Test [18] concerns Mus musculus. The test can be described thus: Ratio of effective dose of compound producing agonistic activity in presence and absence of norbinaltorphimine (2.5 nmol) upon intrathecal administration in mouse tail flick assay in presence of DN-18.

Regarding `CNC(=O)CNC(=O)CCC(=O)NCC(=O)Nc1cccc2c3c([nH]c12)[C@@H]1Oc2c(O)ccc4c2[C@@]12CCN(CC1CC1)[C@H](C4)[C@]2(O)C3`, the inhibition constant Ki is on record as 0.46 nM in test [1], over 1000 nM in test [2], 0.15 nM in test [3] and over 1000 nM in [4].
`CNC(=O)CNC(=O)CNC(=O)CCC(=O)NCC(=O)NCC(=O)Nc1cccc2c3c([nH]c12)[C@@H]1Oc2c(O)ccc4c2[C@@]12CCN(CC1CC1)[C@H](C4)[C@]2(O)C3`: the inhibitory constant (Ki) in test [1] is listed as 0.91 nM; in [2], over 1000 nM; in test [3], 1.07 nM; in test [4] it was over 1000 nM.
In the case of `CN(C(=O)Cc1ccc(Cl)c(Cl)c1)[C@H](CN1CCCC1)c1cccc(NC(=O)CNC(=O)CNC(=O)CCCCC(=O)NCC(=O)NCC(=O)Nc2cccc3c4c([nH]c23)[C@@H]2Oc3c(O)ccc5c3[C@@]23CCN(CC2CC2)[C@H](C5)[C@]3(O)C4)c1`, the ED50 in the test with Mus musculus [5] is on record as 0.5 nmol/mouse. The “ED50 Ratio” value stood at 2 in the test with Mus musculus [6], 3.4 in the test on Mus musculus [7] and 3.4 in the test on Mus musculus [8].
Take `CN(C(=O)Cc1ccc(Cl)c(Cl)c1)[C@H](CN1CCCC1)c1cccc(NC(=O)CNC(=O)CNC(=O)CCC(=O)NCC(=O)NCC(=O)Nc2cccc3c4c([nH]c23)[C@@H]2Oc3c(O)ccc5c3[C@@]23CCN(CC2CC2)[C@H](C5)[C@]3(O)C4)c1`: the Ki in [9] stood at 1.14 nM; in test [1], 0.008 nM; in test [2], 2.51 nM; in test [3], 0.52 nM; in [11], 2.34 nM; in test [13], 1.94 nM. Moreover, the figures for the Ki in [14] and in [4] were 0.19 nM and 0.06 nM, respectively. For the same compound, the ED50 in the test with Mus musculus [5] came to 0.19 nmol/mouse. For the same compound, the “ED50 Ratio” value is 25.9 in the test with Mus musculus [6]; 0.65 in the test on Mus musculus [10]; 0.8 in the test on Mus musculus [12]; 39.3 in the test on Mus musculus [7]; 3 in the test with Mus musculus [8].
Compound `CNC(=O)CNC(=O)CCC(=O)NCC(=O)Nc1cccc([C@@H](CN2CCCC2)N(C)C(=O)Cc2ccc(Cl)c(Cl)c2)c1` registered an ED50 in the test with Mus musculus [5] of 1.4 nmol/mouse. Further, the Ki in test [1] is 281.2 nM; in test [2], 6.75 nM; in test [3], over 1000 nM; in test [4], 41.6 nM. For the same compound, the “ED50 Ratio” value is 1 in the test with Mus musculus [6], 11 in the test on Mus musculus [7] and 1 with Mus musculus [8].
Turning to `CN(C(=O)Cc1ccc(Cl)c(Cl)c1)[C@H](CN1CCCC1)c1cccc(NC(=O)CNC(=O)CCC(=O)NCC(=O)Nc2cccc3c4c([nH]c23)[C@@H]2Oc3c(O)ccc5c3[C@@]23CCN(CC2CC2)[C@H](C5)[C@]3(O)C4)c1`, the inhibition constant Ki in [9] is 2.75 nM; in test [1] it was 1.23 nM; in test [2] it was 1.9 nM; in [3] it was 0.43 nM; in [11], 4.06 nM; in test [13] it was 2.02 nM. Further, the inhibitory constant (Ki) in [14] turned out to be 3.79 nM; in test [4] it was 1.66 nM. This compound registered an ED50 with Mus musculus [5] of 0.44 nmol/mouse. Also, the “ED50 Ratio” value with Mus musculus [6] was found to be 1.1; with Mus musculus [7], 33; in the test on Mus musculus [8], 2.1.
For the compound `CNC(=O)CNC(=O)CNC(=O)CCC(=O)NCC(=O)NCC(=O)Nc1cccc([C@@H](CN2CCCC2)N(C)C(=O)Cc2ccc(Cl)c(Cl)c2)c1`, the “ED50 Ratio” value in the test on Mus musculus [15] was about 1; in the test with Mus musculus [6], 1.5; with Mus musculus [17], about 1; with Mus musculus [18], 44.8; in the test on Mus musculus [7] it was 10.8; with Mus musculus [8], 1.3. Also, the figures for the ED50 in the test with Mus musculus [5] and in the test with Mus musculus [16] were 0.11 nmol/mouse and 0.14 nmol/mouse, respectively. Besides, the Ki in test [1] is over 1000 nM; in test [2], 23.9 nM; in test [3], over 1000 nM; in test [4], 36.2 nM.
